Only a selection was taken, and hits are over-represented in it overall.
Redox H2O2 prof: compounds producing H2O2 with reducing agent – biochemical, NIH compound library profiling, artefact control for MLSCN library redox annotation, primary screen; DTT-dependent redox cycling H2O2, phenol red/HRP absorbance; 100% = 100 µM peroxide control, 0% = buffer; 200,000 tested, 0.03% active; activation, % at 10 µM;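 active means activation of at least 50% relative to the plate's high and low controls in the primary single-dose screen; inactive means activation below 50%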;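 further: compound incubated with DTT at 0.8 mM final as the reducing agent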
T cruzi inh: blocks replication of Trypanosoma cruzi. T. cruzi beta-gal in NIH3T3, luminescence, 90 h. inhibition, % (no concentration beside the values). 300,000 tested, 1.4% active. AID 1885;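 active means mean inhibition across valid replicates above about 55%, limit read from the data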;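 further: signal also drops with host cell toxicity which is not excluded here; 0% = plate median of DMSO wells and 100% = zero luminescence signal; higher percent means less beta-gal luminescence so fewer parasites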
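assay system = mouse NIH/3T3 fibroblasts infected with β-gal-expressing T. cruzi Tulahuen C4 | input = 5,000 NIH/3T3 host cells per well | buffer or medium = DMEM plus 2% FBS | timing = 3 h host attachment, then at least 90 h co-culture | measured by = GalScreen luminescence, 60 min | evaluation = luminescence reflecting intracellular parasite burden, expressed as percent inhibition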
Hep lipid drop: modulators of hepatic lipid droplet formation; AML12 mouse hepatocytes, oleate lipid droplets, BODIPY imaging; inhibition, % at 6.5 µM; 240,000 tested, 0.4% active; AID 1656;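 active means lipid droplet intensity inhibited by at least 50%, with more than 500 cells counted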
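Assay system: AML12 hepatocytes (mouse) / Also added: 100 µM oleic acid challenge / Times: overnight treatment with compound plus oleate / Detection: high-content imaging of BODIPY-stained droplets and DAPI nuclei / Evaluation: % inhibition of lipid droplet signal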
MPTP inh: permeability transition pore inhibition; inhibition, % at 10 µM; AID 602449; isolated mouse mitochondria, Ca2+ swelling absorbance, 30 min; 360,000 tested, 1.4% active;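 active means inhibition of 50% or more, scaled per plate between neutral and stimulator controls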;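 further: 0% = DMSO wells given calcium and 100% = 1 mM EGTA wells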
L major viab: Leishmania major promastigote growth inhibition; Leishmania major promastigotes, resazurin fluorescence viability; 200,000 tested, 9% active; inhibition, % at 10 µM; in the data active means inhibition above about 50%;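 further: promastigotes grown with compound for 44 hours at 28 °C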
MPTP counter: membrane potential counter-screen of mitochondrial pore inhibitors. 5,000 tested, 78% active. AID 624504. shares compounds with MPTP inh. inhibition, % at 10 µM. isolated mitochondria, Rhodamine 123 fluorescence; in the data active means inhibition above about 22%;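 further: 0% = DMSO vehicle and 100% = positive control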
* = called active by the depositor.

Cc1cc(NC(=O)CCSc2ccc(Cl)cc2)no1 was read as Redox H2O2 prof 0.1, T cruzi inh 15.8, Hep lipid drop 0.1, MPTP inh 1.3 and L major viab 2.6.
Screening C=CCNC(=O)c1ccc(-n2cccc2)cc1 returned Redox H2O2 prof -1.5, T cruzi inh 5.6, Hep lipid drop -0.5, MPTP inh 0.2 and L major viab -9.6.
Screening CCN(CC)S(=O)(=O)c1cccc(NC(=O)COC(=O)c2[nH]c(C)c(C(C)=O)c2C)c1 returned MPTP inh 85.7* and MPTP counter 88.2*.
`COC(=O)[C@]1(CC(C)C)N[C@H](c2ccc(-c3ccc(Cl)c(Cl)c3)cc2)[C@@H]2C(=O)N(C)C(=O)[C@@H]21` gave T cruzi inh 17.5 and MPTP inh 1.0.
For CC(C)CSC1=NSC2=NC(=O)/C(=C\c3coc4ccccc4c3=O)C(=N)N12 the results were Redox H2O2 prof 0.0, T cruzi inh -9.5, Hep lipid drop -2.7, MPTP inh 89.3*, L major viab -12.8 and MPTP counter 61.4*.
For COc1cc(CNCCc2c[nH]c3ccccc23)ccc1OCc1ccc(F)cc1 the results were Redox H2O2 prof 0.3, T cruzi inh 53.3, Hep lipid drop -4.5, MPTP inh 70.3*, L major viab 100.4* and MPTP counter -25.2.
`Cc1csc(-c2cc(C(=O)NCc3cc(C(F)(F)F)cc(C(F)(F)F)c3)n[nH]2)c1` gave MPTP inh 71.9* and MPTP counter 77.9*.
Screening Cc1ccc(C2(c3ccc(C)cc3)CC2C(=O)Nc2ccc([N+](=O)[O-])cc2O)cc1 (stereo not drawn) returned Redox H2O2 prof -7.4, T cruzi inh 54.9*, MPTP inh 82.3*, L major viab 100.1* and MPTP counter 46.8*.
Screening c1ccc(-c2nnc(N3CCN(c4ccccn4)CC3)c3ccccc23)cc1 returned Redox H2O2 prof -0.3, T cruzi inh 36.4, Hep lipid drop 6.5, MPTP inh 0.2 and L major viab 32.6.
Screening Cc1ccc2nc(NCC(=O)O)nc(-c3ccccc3)c2c1 returned Redox H2O2 prof 0.5, T cruzi inh 23.6, MPTP inh 0.2 and L major viab -3.8.
Cc1ccc2nc(NC(=O)C3CCN(S(=O)(=O)c4cccnc4)CC3)sc2c1 was read as Redox H2O2 prof -0.3, T cruzi inh 28.3, MPTP inh -1.2 and L major viab 35.9.
Screening Clc1ccc(N2CCN(/N=C/c3ccncc3)CC2)cc1 returned T cruzi inh 34.2, Hep lipid drop 12.9, MPTP inh 60.7* and MPTP counter 50.0*.
Screening Cc1cccc(C)c1N1CCN(C(c2cc3ccccc3o2)c2nnnn2C(C)(C)C)CC1 (stereo not drawn) returned MPTP inh 86.8* and MPTP counter 56.8*.
For O=C(CCN1CCc2ccccc2C(c2ccccc2)C1)c1ccc2c(c1)OCCO2 (stereo not drawn) the results were Redox H2O2 prof 0.1, T cruzi inh -13.5, Hep lipid drop -10.3, MPTP inh 82.6*, L major viab 100.5* and MPTP counter -4.7.
Screening Cc1cc(/C=N/n2c(COc3ccccc3C)nc3ccccc3c2=O)c(O)c([N+](=O)[O-])c1 returned Redox H2O2 prof 0.6, T cruzi inh 66.6*, Hep lipid drop -0.2, MPTP inh 70.5*, L major viab 1.1 and MPTP counter 39.2*.
COc1ccc(CNc2nc(-c3ccccc3)nc3ccccc23)cc1OC was read as T cruzi inh 22.0, Hep lipid drop -8.0 and MPTP inh 2.4.
For Cc1ccc(O)c(N=Cc2cc(Cc3ccccc3)cc([N+](=O)[O-])c2O)c1 the results were Redox H2O2 prof -2.3, T cruzi inh -12.1, Hep lipid drop 19.6, MPTP inh 64.4*, L major viab 0.9 and MPTP counter 55.4*.
For Cc1oc(-c2ccccc2Cl)nc1CS(=O)CC(=O)NCCCN1CC(C)CC(C)C1 (stereo not drawn) the results were T cruzi inh 12.7, Hep lipid drop -22.7 and MPTP inh 0.4.
COc1ccc(CCN2C(=O)c3ccccc3C2c2nnnn2C(C)C)cc1OC (stereo not drawn) was read as MPTP inh -0.7.
c1ccc2c(C[C@@H]3CNCCN3CC3CCCCC3)cccc2c1 was read as T cruzi inh 2.8, MPTP inh 53.7* and MPTP counter -12.2.
For Cc1cc(C(F)(F)F)nn1CC(=O)NCc1ccccc1 the results were Redox H2O2 prof 0.3, T cruzi inh -2.7, Hep lipid drop 16.2, MPTP inh -1.3 and L major viab -0.5.
Oc1ccccc1C1CC(c2cccs2)=NC(c2cccc(Br)c2)N1 (stereo not drawn) was read as Redox H2O2 prof -0.5, T cruzi inh 2.2, Hep lipid drop 5.5, MPTP inh 84.2*, L major viab 23.7 and MPTP counter 96.9*.
COc1cccc(C=C2SC(=S)NC2=O)c1 was read as MPTP inh 55.6* and MPTP counter 79.2*.
For O=C(Nc1ccccc1)c1cccc2c(-c3cccnc3)coc12 the results were MPTP inh 2.6.
Screening O=[N+]([O-])c1ccccc1-c1cc(-c2cc(Cl)ccc2O)n[nH]1 returned Redox H2O2 prof -0.5, T cruzi inh -16.1, Hep lipid drop -6.3, MPTP inh 20.0 and L major viab 24.2.
Screening FC(F)Sc1ccc(NC(=S)NCC2CCCCC2)cc1 returned Redox H2O2 prof 0.1, T cruzi inh 23.1, MPTP inh 103.1*, L major viab 23.2 and MPTP counter 80.0*.
`CCc1sc(C(=O)Nc2nccs2)cc1C` gave T cruzi inh 11.7, Hep lipid drop -7.6 and MPTP inh 1.6.
`CCc1c(C)sc(NC(=O)Cn2nc(C(F)(F)F)c3c2CCCC3)c1C#N` gave Redox H2O2 prof 0.5, T cruzi inh -9.1, Hep lipid drop -7.8, MPTP inh 65.1*, L major viab -7.4 and MPTP counter 76.6*.
For COc1cc(C2C3=C(COC3=O)Oc3cc4c(cc32)OCO4)ccc1O (stereo not drawn) the results were MPTP inh -0.3.
For C=CCc1c(C)nc(-c2ccccc2)nc1Nc1ccccc1O the results were Redox H2O2 prof 0.3, T cruzi inh 0.5, Hep lipid drop -2.5, MPTP inh 59.5*, L major viab 61.5* and MPTP counter 63.2*.
For CCOc1ccccc1NC(=O)CSc1nnc(CNC(=O)c2cc(OC)c(OC)c(OC)c2)o1 the results were T cruzi inh -11.2, Hep lipid drop 14.9 and MPTP inh -0.6.
Screening O=S1(=O)CCC(NC(=S)NC2CCS(=O)(=O)C2)C1 (stereo not drawn) returned Redox H2O2 prof 0.3, T cruzi inh -1.9, Hep lipid drop -2.2, MPTP inh 8.6 and L major viab -2.0.

Screening data from PubChem.
